Drawing on ChEMBL document CHEMBL1125310, “(R)-2-(3-mercapto-2(S)-methyl-1-oxo-propoxy)-3-(methylthio)propanoic acid, the first ultra-short-acting angiotensin converting enzyme inhibitor” (J Med Chem, 1992), this text covers half-life, IC50 and inhibition for 11 molecules.

Data set [1] in a line: Half-life (hydrolysis) in human blood. Format: ADME.
The target of data set [2] is T1, Angiotensin-converting enzyme (Oryctolagus cuniculus) (UniProt P12822).
T1 sequence (whole entry): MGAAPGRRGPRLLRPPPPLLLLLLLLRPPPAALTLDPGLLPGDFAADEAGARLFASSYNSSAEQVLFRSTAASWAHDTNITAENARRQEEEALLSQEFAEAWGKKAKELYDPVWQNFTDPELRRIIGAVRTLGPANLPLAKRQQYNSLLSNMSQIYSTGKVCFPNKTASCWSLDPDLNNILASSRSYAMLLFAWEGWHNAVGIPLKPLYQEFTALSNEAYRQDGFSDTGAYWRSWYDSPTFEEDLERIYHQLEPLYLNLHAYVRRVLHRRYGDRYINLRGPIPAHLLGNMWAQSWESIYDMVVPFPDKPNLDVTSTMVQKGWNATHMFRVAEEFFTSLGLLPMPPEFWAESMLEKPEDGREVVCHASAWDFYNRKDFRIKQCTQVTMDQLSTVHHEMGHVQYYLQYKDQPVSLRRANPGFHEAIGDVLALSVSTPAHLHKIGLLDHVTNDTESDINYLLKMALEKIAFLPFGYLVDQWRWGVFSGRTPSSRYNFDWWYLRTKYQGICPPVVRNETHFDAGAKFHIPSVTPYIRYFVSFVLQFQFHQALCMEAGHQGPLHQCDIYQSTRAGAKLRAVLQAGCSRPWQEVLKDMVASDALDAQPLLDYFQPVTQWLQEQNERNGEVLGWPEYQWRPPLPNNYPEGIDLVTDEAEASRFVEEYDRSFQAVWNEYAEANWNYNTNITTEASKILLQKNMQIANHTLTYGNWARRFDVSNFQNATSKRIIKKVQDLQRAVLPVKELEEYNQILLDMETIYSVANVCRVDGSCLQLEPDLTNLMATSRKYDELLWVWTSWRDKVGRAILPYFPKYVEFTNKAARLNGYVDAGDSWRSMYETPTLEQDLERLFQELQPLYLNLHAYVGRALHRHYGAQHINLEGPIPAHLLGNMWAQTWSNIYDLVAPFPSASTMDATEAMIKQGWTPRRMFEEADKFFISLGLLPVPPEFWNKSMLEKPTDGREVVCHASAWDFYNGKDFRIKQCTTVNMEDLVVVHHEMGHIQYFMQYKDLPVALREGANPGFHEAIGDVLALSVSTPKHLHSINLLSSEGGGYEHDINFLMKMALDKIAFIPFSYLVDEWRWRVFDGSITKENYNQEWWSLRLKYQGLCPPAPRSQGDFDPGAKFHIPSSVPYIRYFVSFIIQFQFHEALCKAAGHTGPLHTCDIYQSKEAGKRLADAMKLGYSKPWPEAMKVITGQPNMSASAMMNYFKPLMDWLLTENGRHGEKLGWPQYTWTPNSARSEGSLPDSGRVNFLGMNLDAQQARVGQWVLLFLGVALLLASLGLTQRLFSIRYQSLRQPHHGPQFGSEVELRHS
Kind of data set: Inhibitory activity towards purified rabbit lung angiotensin I converting enzyme. Summed up: (§1)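 Purified rabbit lung ACE was used, following a published method with two changes: Zn2+ (20 μM) was added to the purified enzyme, and the substrate was radiolabeled. The read-out was inhibition of enzyme activity.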

Data set [3] deals with T1, Angiotensin-converting enzyme (Oryctolagus cuniculus). In words: Inhibitory activity towards purified rabbit lung Angiotensin I converting enzyme. Summed up: as §1
Data set [4] shares this target. Kind of data set: Inhibitory activity towards purified rabbit lung angiotensin I converting enzyme at 10 e-4 M.
Data set [5] shares this target. In words: Inhibitory activity towards purified rabbit lung angiotensin I converting enzyme; no inhibition at 10 e-5 M.

In turn, `CSC[C@H](OC(=O)[C@H](C)CS)C(=O)O` had a half-life in data set [1] of 14 min. The molecule also had an IC50 in data set [2] of 5.7 nM. The molecule `C[C@H](CS)C(=O)O[C@@H](CSCc1ccccc1)C(=O)O` displayed an IC50 in data set [3] of 3.2 nM. In addition, the half-life in data set [1] was over 60 min. Consider `CC(C)SC[C@H](OC(=O)[C@H](C)CS)C(=O)O`, for which the half-life in data set [1] came to 20 min. In data set [2], the midpoint of inhibition, the IC50, lay at 2.8 nM. Take `C[C@H](CS)C(=O)O[C@@H](CSC1CCCC1)C(=O)O`: the IC50 in data set [3] turned out to be 1.8 nM. Further, in data set [1], the half-life was found to be 27 min.

In the case of `C[C@H](CS)C(=O)N[C@@H](Cc1ccccc1)C(=O)O`, the IC50 in data set [3] was determined as 84.7 nM. In data set [1], this molecule showed a half-life of over 60 min. The molecule `C[C@H](CS)C(=O)OCC(=O)O` yielded a half-life in data set [1] of 53 min. In data set [2], this molecule yielded a 50% inhibitory concentration (IC50) of 123 nM. In the case of `C[C@H](CS)C(=O)O[C@@H](Cc1ccccc1)C(=O)O`, the IC50 in data set [3] was 10.6 nM. In data set [1], this molecule had a half-life of 23 min. Molecule `C[C@H](CS)C(=O)O` registered an inhibition in data set [4] of 30%. In turn, `CCC(CC)SC[C@H](OC(=O)[C@H](C)CS)C(=O)O` showed a half-life in data set [1] of 37 min. Besides, half-maximal inhibition in data set [2] (IC50) required 2 nM. `CSC[C@H](O)C(=O)O`: in data set [5], the inhibition result was “no inhibition at 10 e-5 M”. Take `C[C@H](CS)C(=O)N1CCC[C@H]1C(=O)O`: the IC50 in data set [3] amounted to 2.7 nM.

One may read the half-life as how long it takes for the measured level to halve. One may read the IC50 as the midpoint of a concentration-inhibition curve. High values mean weaker potency, low ones greater potency. The inhibition is the change of the read-out against control, counted positive when it falls.
